Assay outcomes: PubChem BioAssay, Sanford-Burnham Center for Chemical Genomics
Compounds with a hit are over-represented: about 1.8% of the library has one in this group of screens.
hiPSC survival: enhancers of single-cell hiPSC survival, primary screen, ATPlite luminescence | 100% = ROCK inhibitor wells, 0% = DMSO | survival enhancement, % at 20 µM | 360,000 tested, 0.044% active | AID 602274, 2012; in the data active = survival enhancement above about 18%;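 also: cells exposed to compounds for 16 hours before the ATP read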
H9c2 TAG inh: inhibitors of triacylglycerol accumulation, primary screen, cell-based, uHTS, fluorescence, H9c2; H9c2 cells, Nile Red lipid (TAG) fluorescence; cells loaded with 200 µM oleic acid; 230,000 tested, 0.66% active; inhibition, % at 12.5 µM;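 active = pattern-corrected inhibition of lipid staining of at least 50% with the nuclear-stain viability signal not falling by more than 50%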
Gli-Sufu block: Gli-Sufu pathway antagonists, primary screen, luciferase luminescence, Sufu-KO-LIGHT cells, uHTS | Sufu-KO-LIGHT fibroblasts, Gli luciferase reporter luminescence | inhibition, % at 5 µM | 340,000 tested, 0.74% active;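 active = inhibition above about 55%, limit read from the data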
697 NFkB inh: inhibitors of PMA/ionomycin-induced NF-kB reporter, 697 cells, primary screen, B-cell NF-kB inhibitor project, cell-based, luminescence, uHTS | 697 B-cell NF-kB luciferase reporter, 16 h | inhibition, % at 4 µM | 330,000 tested, 0.33% active | AID 435022, 2010; in the data active = inhibition above about 35%
Jurkat NFkB inh: inhibitors of induced NF-kB luciferase reporter, primary screen, TCR NF-kB activation inhibitor project, cell-based, luminescence, uHTS; 330,000 tested, 0.53% active; Jurkat, PMA/ionomycin-induced NF-kB luciferase reporter; inhibition, % at 4 µM; AID 435003, 2010; in the data active = inhibition above about 50%
Lipid droplet: inhibitors of hepatocyte lipid droplet formation, primary screen, imaging, high-throughput imaging, BODIPY stain | inhibition, % at 6.5 µM | 240,000 tested, 0.4% active | AML12 mouse hepatocytes, oleate lipid droplets;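 active = lipid droplet intensity inhibited by at least 50%, with more than 500 cells counted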
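Test system: AML12 hepatocytes (mouse); reagent: oleate loading, 100 µM; dosing: one dose, 6.5 µM compound; incubation: overnight exposure; signal: fluorescence imaging, 20x objective, two fields per well; read-out basis: % inhibition of corrected integrated BODIPY droplet signal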
697 NFkB conf: PMA/ionomycin-induced NF-kB reporter inhibitors, 697 retest, confirmation, B-cell NF-kB inhibitor project, cell-based, luminescence, single concentration. shares compounds with 697 NFkB inh. 697 B-cell NF-kB luciferase, 16 h. inhibition, % at 4 µM. 2,000 tested, 35% active. AID 449746, 2010; in the data active = inhibition mostly above about 28%, no sharp cut-off; inactive = mostly below about 22%
Large screens that a line does not name were inactive (follow-up assays come after a bar, where shown).

O=C(Nc1cccc(Oc2ccc3c(c2)C(=O)NC3=O)c1)c1cccs1	697 NFkB inh 39 | 697 NFkB conf 14
COc1ccccc1/C=C1\SC(=S)N(CC(=O)Nc2nnc(C)s2)C1=O	697 NFkB inh 72 (no result: hiPSC survival, H9c2 TAG inh, Gli-Sufu block) | 697 NFkB conf inactive
Cc1ccc(CCN2CC(C(=O)NC3CCCCC3)CC2=O)cc1 (stereo not drawn)	none (no result: H9c2 TAG inh)
CCN(CC)c1ccc(/C=C2/C(=O)ON=C2C)cc1	697 NFkB inh 40 | 697 NFkB conf 36
COc1cc(C(C)=O)ccc1Oc1ncccn1	none (no result: H9c2 TAG inh)
O=C(NC(=O)N1CCN(C(c2ccccc2)c2ccccc2)CC1)c1ccccc1	697 NFkB inh 36 | 697 NFkB conf inactive
Cc1cccc2nc(COc3ccc(Cl)c4cccnc34)cn12	none (no result: H9c2 TAG inh)
COc1ccc2cc(CCNC(=O)c3ccc(Br)o3)c(=O)[nH]c2c1	none
COC1=C(Br)C(=O)c2ncccc2C1=O	none (no result: 697 NFkB inh, Jurkat NFkB inh, Lipid droplet)
O=C(OCn1nnc2ccccc2c1=O)c1cccc(S(=O)(=O)N2CCOCC2)c1	none (no result: Lipid droplet)
COc1cc(/C=N/NC(=O)c2sc3nc(C)cc(C)c3c2N)ccc1O	697 NFkB inh 43 | 697 NFkB conf inactive
COc1ccc(NS(=O)(=O)c2ccc3c(c2)NC(=O)CC(=O)N3)cc1OC	none (no result: H9c2 TAG inh, Gli-Sufu block)
CN1C(=O)CSc2ccc(NC(=O)N3CCN(c4ccccc4)CC3)cc21	697 NFkB inh 36 (no result: H9c2 TAG inh) | 697 NFkB conf 31
COc1cc(C2NC(=O)NC(C)=C2C(=O)OC(C)(C)C)ccc1OCC(=O)O (stereo not drawn)	697 NFkB inh 40 (no result: H9c2 TAG inh) | 697 NFkB conf inactive
Cc1cccc(NS(=O)(=O)c2ccc(C(=O)N3CCN(c4ccccc4O)CC3)cc2)c1C	none (no result: H9c2 TAG inh)
COc1cccc(CNC(=O)Cn2cccc2C(=O)c2ccccc2C)c1	none (no result: H9c2 TAG inh)
CCOc1ccc(-c2cc(CCCC(=O)NCCCOC)no2)cc1	697 NFkB inh 53 (no result: H9c2 TAG inh, Lipid droplet) | 697 NFkB conf 32
COCCCNc1nc2cc(OC)c(OC)cc2c2nc(-c3ccccc3)nn12	697 NFkB inh 37 (no result: H9c2 TAG inh) | 697 NFkB conf inactive
COC(=O)[C@H](CO)N1C(=O)[C@@H]2[C@H](C1=O)C1C=C[C@H]2C1	none (no result: 697 NFkB inh, Jurkat NFkB inh, Lipid droplet)
CC(=O)Nc1ccc(NC(=O)c2c(C)c(-c3ccccc3)nc3ccccc23)cc1	none (no result: Lipid droplet)
CCCOc1ccc(F)cc1-c1cc(C(=O)NCc2ccccc2OC)[nH]n1	none (no result: Gli-Sufu block, 697 NFkB inh, Jurkat NFkB inh, Lipid droplet)
CCOc1ncccc1C(=O)Nc1nnc(C2CC2)s1	697 NFkB inh 39 | 697 NFkB conf inactive
Cc1ccc(/C=N/Nc2ccc(Cl)c(C(=O)O)c2)s1	none (no result: H9c2 TAG inh) | 697 NFkB conf inactive
CC(C)(C)NC(=O)C[C@H]1C[C@H](C(=O)N2CCOCC2)[C@@]2(C)c3[nH]c4ccc(Cl)cc4c3CCN2C1=O	none (no result: Jurkat NFkB inh, Lipid droplet)
Cc1nn(CC(=O)OCC(=O)c2ccc(OC(F)F)cc2)c(C)c1[N+](=O)[O-]	none (no result: Lipid droplet)
NNC(=O)c1cc(NS(=O)(=O)c2cccs2)cc(NS(=O)(=O)c2cccs2)c1	none (no result: Lipid droplet)
COc1ccccc1/C=C1\SC(=S)N(CCC(=O)NC2=NCCS2)C1=O	697 NFkB inh 35 | 697 NFkB conf 48
CCNC(=O)C1(C)CCN(Cc2ccccc2-c2ccccc2)C1 (stereo not drawn)	none (no result: Gli-Sufu block, 697 NFkB inh, Jurkat NFkB inh, Lipid droplet)
Cc1cc(OCC(=O)Nc2ccc(CCO)cc2)c2c(C)c(C)c(=O)oc2c1	697 NFkB inh 36 (no result: H9c2 TAG inh) | 697 NFkB conf 40
Cc1ccc(Sc2cc(NCCCO)c([N+](=O)[O-])c3nonc23)cc1	697 NFkB inh 46 | 697 NFkB conf 44
Cc1cccc(-c2ccc3c(c2)C2CC3CCN2Cc2ccc3c(c2)OCO3)c1 (stereo not drawn)	none (no result: 697 NFkB inh, Jurkat NFkB inh, Lipid droplet)
COc1ccc(OC)c(S(=O)(=O)Nc2ccc(-c3ccc4nncn4n3)cc2)c1	697 NFkB inh 35 (no result: Lipid droplet) | 697 NFkB conf inactive
Nc1ccc(N=Nc2ccccc2)c2ccccc12	none (no result: H9c2 TAG inh)
CC1(C)CC2CC(C)(CN2S(=O)(=O)c2ccc(C(=O)Nc3ccc(S(=O)(=O)N4CCOCC4)cc3)cc2)C1 (stereo not drawn)	697 NFkB inh 54 (no result: Gli-Sufu block) | 697 NFkB conf 35
COc1ccc(/C=C2/SC(=S)N(CCCC(=O)Nc3ccc(O)cc3)C2=O)cc1	Gli-Sufu block 57, 697 NFkB inh 71 | 697 NFkB conf 79
Cc1ccccc1NC(=O)c1cc2ccccc2o1	none (no result: H9c2 TAG inh)
O=C(OCc1cncs1)c1ccccc1	none
COc1cccc2sc3ccc(C#Cc4ccc(N)cc4)cc3c(=O)c12	none
COc1ccc(-c2cc(-c3ccccc3)c(C#N)c(S(C)=O)n2)cc1 (stereo not drawn)	697 NFkB inh 37 | 697 NFkB conf inactive
CCOc1ccc(CN(C)C(=O)CCNC(=O)c2ccco2)cc1	none (no result: Lipid droplet)
O=C(NCc1ccccc1)C1CCN(S(=O)(=O)N2CCOCC2)CC1	697 NFkB inh 41 (no result: H9c2 TAG inh, Lipid droplet) | 697 NFkB conf inactive
CC1CCCC(C)N1C(=O)COC(=O)CSc1ccc(C(N)=O)cc1[N+](=O)[O-] (stereo not drawn)	697 NFkB inh 35 (no result: Lipid droplet) | 697 NFkB conf inactive
Cc1ccc(CSCCNC(=O)c2ccc(NS(C)(=O)=O)cc2)cc1	697 NFkB inh 36 | 697 NFkB conf inactive
COc1ccc(-c2nc(-c3ccccn3)ncc2S(C)(=O)=O)cc1	none
Cc1nc2ccccc2c(C)c1CC(=O)N(C)CC(=O)Nc1cccc(F)c1	none (no result: Lipid droplet)
COCCN=C1NN=C(c2cc(C)n(CC3CCCO3)c2C)CS1 (stereo not drawn)	none
Cc1ccc(NC(=O)C2CCC(CNc3c(N4CCC(C)CC4)c(=O)c3=O)CC2)cc1F (stereo not drawn)	697 NFkB inh 47 | 697 NFkB conf 33
O=S(=O)(c1cnc(Cl)c(Cl)c1)N1CCCc2ccccc21	697 NFkB inh 43 | 697 NFkB conf 37
COc1ccc(NC(=O)c2cc(CC(C)C)nc3ccccc23)cc1	none | 697 NFkB conf inactive
Cc1sc2nc(C(C)Sc3n[nH]c(N)n3)[nH]c(=O)c2c1C (stereo not drawn)	none (no result: hiPSC survival, H9c2 TAG inh, Gli-Sufu block)
CCc1ccc(/C=C2\SC(=S)N(CCC(=O)NC3=NCCS3)C2=O)cc1	697 NFkB inh 71 (no result: hiPSC survival, H9c2 TAG inh, Gli-Sufu block) | 697 NFkB conf 38
O=C1NC(=O)C2(COC(c3cccc([N+](=O)[O-])c3)OC2)S1 (stereo not drawn)	none
